ChEMBL document CHEMBL1143291, “Synthesis and structure-activity relationships of novel, substituted 5,6-dihydrodibenzo[a,g]quinolizinium P2X7 antagonists” (Bioorg Med Chem Lett, 2009)
Activity calls are given as the source filed them. The rule behind the calls is not given here.

What was measured:
[1] = test system: THP-1; experiment: Inhibition of Bz-ATP-induced IL1-beta release in LPS/IFN-gamma-differentiated human THP1 cells at 1 uM by ELISA; format: functional
Procedure, shortened: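 THP-1 cells were differentiated for 3 h with 25 ng/ml LPS plus 10 ng/ml IFNγ. They were preincubated 30 min with 1 µM compound, then stimulated with 1 mM BzATP for 30 min. Supernatants were collected by centrifugation (1000 rpm, 5 min) and mature human IL-1β was measured by ELISA. Results are mean ± SD percent inhibition, n = 3.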

[2] = target: T1, P2X purinoceptor 7 (Homo sapiens, UniProt Q99572); experiment: Antagonist activity at human P2X7 receptor expressed in HEK293 cells assessed as inhibition of BzATP-induced fluorescent ethidium accumulation; format: functional, cell-based
T1 sequence (Q99572 whole entry): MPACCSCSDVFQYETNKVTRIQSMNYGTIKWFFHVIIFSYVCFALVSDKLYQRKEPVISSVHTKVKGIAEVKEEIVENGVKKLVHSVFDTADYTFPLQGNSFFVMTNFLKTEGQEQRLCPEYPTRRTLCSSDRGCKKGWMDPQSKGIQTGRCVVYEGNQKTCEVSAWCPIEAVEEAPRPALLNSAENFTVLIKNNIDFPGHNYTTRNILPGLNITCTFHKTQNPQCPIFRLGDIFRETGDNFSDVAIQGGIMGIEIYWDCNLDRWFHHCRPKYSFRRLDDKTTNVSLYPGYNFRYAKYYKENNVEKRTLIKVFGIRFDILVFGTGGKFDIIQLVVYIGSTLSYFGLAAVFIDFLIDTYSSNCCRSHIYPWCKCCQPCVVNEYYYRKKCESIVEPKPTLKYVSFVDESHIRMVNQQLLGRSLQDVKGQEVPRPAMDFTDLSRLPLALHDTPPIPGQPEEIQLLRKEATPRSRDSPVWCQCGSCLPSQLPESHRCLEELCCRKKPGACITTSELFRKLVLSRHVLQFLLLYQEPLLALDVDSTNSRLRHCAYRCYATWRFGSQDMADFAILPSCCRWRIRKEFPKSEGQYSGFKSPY
Procedure, shortened: (§1)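 Adherent HEK293 cells stably transfected with human P2X7 cDNA were preincubated 30 min with compound. They were then resuspended at 2.5 × 10^6 cells/ml in 20 mM HEPES pH 7.4 with 140 mM KCl, 5 mM glucose, 1 mM EDTA and 0.1 mM ethidium bromide. BzATP was added to 1 mM for 120 min at 37 °C. Ethidium uptake was read by fluorescence (ex 530/20, em 590/20 nm).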

[3] = target: T2, P2X purinoceptor 7 (Homo sapiens) (UniProt Q99572); experiment: Antagonist activity at human P2X7 receptor expressed in HEK293 cells assessed as inhibition of BzATP-induced fluorescent ethidium accumulation at 8 uM; format: functional, cell-based; procedure, shortened: as §1
T2 sequence (whole entry): T1 sequence (Q99572 whole entry)

[4] = test system: THP-1; experiment: Inhibition of Bz-ATP-induced IL1-beta release in LPS/IFN-gamma-differentiated human THP1 cells by ELISA; format: functional, cell-based
Procedure, shortened: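 Full concentration–response curves used THP-1 cells differentiated for 3 h with 25 ng/ml LPS and 10 ng/ml IFNγ. Cells were preincubated 30 min with compound, then stimulated 30 min with 1 mM BzATP. Mature IL-1β in the centrifuged supernatant was quantified by ELISA.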

Compound	inhibition at 1 µM [1] [%]	IC50 [2] [nM]	further results
CCc1c2[n+](cc3c(OCc4ccccc4C(F)(F)F)c(OC)ccc13)CCc1cc(OC)c(OC)cc1-2	13	2560	–
CCc1c2[n+](cc3c(OCc4ccc(-c5ccccc5)cc4)c(OC)ccc13)CCc1cc(OC)c(OC)cc1-2	–	3220	Activity [1]: inactive
CCCc1c2[n+](cc3c(OC)c(OC)ccc13)CCc1cc(OC)c(OC)cc1-2	–	500	–
COc1cc(Cc2c3[n+](cc4c(OC)c(OC)ccc24)CCc2cc4c(cc2-3)OCO4)cc(OC)c1	39	260	–
COc1ccc2cc3[n+](cc2c1OC)CCc1cc2c(cc1-3)OCO2	–	–	inhibition [3]: 7.03%
C=CCc1c2[n+](cc3c(OC)c(OC)ccc13)CCc1cc3c(cc1-2)OCO3	71	440	–
COc1cc2c(cc1OC)-c1c(CC3CCCCC3)c3ccc(OC)c(OC)c3c[n+]1CC2	17	1120	–
CCc1c2[n+](cc3c(OCc4ccc(OCc5ccccc5)cc4)c(OC)ccc13)CCc1cc(OC)c(OC)cc1-2	–	2810	Activity [1]: inactive
CCc1c2[n+](cc3c(OCc4ccccc4C)c(OC)ccc13)CCc1cc(OC)c(OC)cc1-2	–	5020	Activity [1]: inactive
CCc1c2[n+](cc3c(OCc4cc(C)ccc4C)c(OC)ccc13)CCc1cc(OC)c(OC)cc1-2	8	1530	–
CCc1c2[n+](cc3c(OCc4cc(OC)c(OC)cc4[N+](=O)[O-])c(OC)ccc13)CCc1cc(OC)c(OC)cc1-2	83	170	IC50 [4]: 175 nM
COc1ccc2c(Cc3c(F)cccc3Cl)c3[n+](cc2c1OC)CCc1cc2c(cc1-3)OCO2	50	400	–
CCc1c2[n+](cc3c(OCc4cccc([N+](=O)[O-])c4C)c(OC)ccc13)CCc1cc(OC)c(OC)cc1-2	–	5400	–
CCc1c2[n+](cc3c(OCc4ccc(F)cc4C(F)(F)F)c(OC)ccc13)CCc1cc(OC)c(OC)cc1-2	13	820	–
CC[C@@H]1c2ccc(OC)c(OC)c2CN2CCc3cc4c(cc3[C@H]12)OCO4 (racemic)	34	560	–
CN([C@@H](Cc1ccc(OS(=O)(=O)c2cccc3cnccc23)cc1)C(=O)N1CCN(c2ccccc2)CC1)S(=O)(=O)c1cccc2cnccc12	79	340	IC50 [4]: 81 nM
CCc1c2[n+](cc3c(OCc4cc(C)ccc4[N+](=O)[O-])c(OC)ccc13)CCc1cc(OC)c(OC)cc1-2	40	730	–
COc1ccc2c(c[n+](C)c3c4cc5c(cc4ccc23)OCO5)c1OC	–	–	Activity [1]: inactive
CCc1c2[n+](cc3c(OC)c(OC)ccc13)CCc1cc3c(cc1-2)OCO3	73	350	–
CCCC(I)c1c2[n+](cc3c(OC)c(OC)ccc13)CCc1cc3c(cc1-2)OCO3 (centres undefined)	54	420	–
CCc1c2[n+](cc3c(OCc4ccc(C(C)(C)C)cc4)c(OC)ccc13)CCc1cc(OC)c(OC)cc1-2	33	1260	–
CCc1c2[n+](cc3c(OCc4cccc(Cl)c4)c(OC)ccc13)CCc1cc(OC)c(OC)cc1-2	7	2660	–
CCc1c2[n+](cc3c(OCc4ccc(Cl)nc4)c(OC)ccc13)CCc1cc(OC)c(OC)cc1-2	33	4410	–
COc1cc2c(cc1OC)-c1cc3ccc(OC)c(OC)c3c[n+]1CC2	–	–	Activity [3]: inactive
CCc1c2[n+](cc3c(OCc4cc([N+](=O)[O-])ccc4OC)c(OC)ccc13)CCc1cc(OC)c(OC)cc1-2	42	420	–
CCc1c2[n+](cc3c(OCc4ccc(Br)cc4)c(OC)ccc13)CCc1cc(OC)c(OC)cc1-2	5	2600	–
